Source: ChEMBL document CHEMBL3352597, “Heck products of parthenolide and melampomagnolide-B as anticancer modulators that modify cell cycle progression” (Eur J Med Chem, 2014)
Values after ≈ are worked out from the molar mass of the structure shown. Active and inactive are the calls of the source. The rule behind the calls is not given here.

Key:
CCRF-CEM = test: Anticancer activity against human CCRF-CEM cells assessed as growth inhibition at 10^-5 M; assay type: functional; details: read-out: GI
Procedure, shortened: (§1)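 NCI-60 human tumour cell line panel screened at a single concentration of 10^-5 M; value is percent growth inhibition relative to untreated growth.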

Oocyte = test: Induction of immature stage VI Xenopus oocyte maturation assessed as spontaneous maturation measured as germinal vesicle (nuclear) breakdown at 100 uM after overnight incubation; assay type: functional, cell-based
Procedure, shortened: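 Isolated Xenopus oocytes (20 per well) incubated overnight with compound in DMSO at 100 μM final, no progesterone. The next morning, GVBD is scored as a white spot at the animal pole. Rate is expressed relative to DMSO controls, where 2.0 means spontaneous maturation.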

[1] = Anticancer activity against human BT549 cells assessed as growth inhibition at 10^-5 M; assay type: functional; details: BT-549, read-out: GI; procedure, shortened: as §1
[2] = Solubility in serum (unknown origin); assay type: ADME

Compound | inhibition of growth at 10 µM (CCRF-CEM) | Activity (Oocyte) | inhibition of growth at 10 µM [1] | solubility [2]
C[C@@]12CC/C=C(/CO)CC[C@@H]3/C(=C\c4ccccc4Br)C(=O)O[C@@H]3[C@@H]1O2 | 28.5% | Active | 24.2% | –
C=C1C(=O)O[C@@H]2C3O[C@]3(C)CC/C=C(\C)CC[C@@H]12 (some centres undefined) | – | – | – | 169 µM (≈ 42 µg/mL)
